From ChEMBL document CHEMBL3120069, “Chemical genetics-based discovery of indole derivatives as HCV NS5B polymerase inhibitors” (Eur J Med Chem, 2014) come the findings set out here.

For data set [1], the system named is Hepatitis C virus. In words: Antiviral activity against Hepatitis C virus JFH-1 J6 genotype 2a infected in human Huh7.5 cells assessed as inhibition of viral core synthesis at 10 uM by Western blot analysis. To be noted: Hepacivirus hominis, subtype 2a JFH1 J6, Huh-7, TDE = time-dependent effect. The class given is functional, organism-based. The gist of the method: (§1)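 J6/JFH1 RNA-transfected Huh7.5 cells on 10 µM compound, lysed at 24, 48, 72 h. HCV core and β-actin probed by Western blot, core intensity normalised to β-actin; T1/2 from the time-response curve.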

In data set [2] the test system is Hepatitis C virus. In words: Antiviral activity against Hepatitis C virus JFH-1 J6 genotype 2a infected in human Huh7.5 cells assessed as inhibition of viral RNA replication at 10 uM by real time qRT-PCR analysis. The data set is classed as functional, organism-based. To be noted: Hepacivirus hominis, subtype 2a JFH1 J6, Huh-7, TDE = time-dependent effect. The gist of the method:
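J6/JFH1 RNA-transfected Huh7.5 cells held at 10 µM compound for increasing periods; HCV and host GAPDH RNA measured by real-time qRT-PCR. Triplicates, mean ± SD; T1/2 for halving viral RNA from the time-response curve.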
(In general: Real-time PCR tracks product formation cycle by cycle.)

Data set [3] relates to Hepatitis C virus. The data set can be described thus: Antiviral activity against Hepatitis C virus Con1 Bart79I genotype 1b expressing NS5A S2204I mutant infected in human Huh7.5 cells assessed as inhibition of viral RNA replication at 10 uM by real time qRT-PCR analysis. As to conditions: Hepacivirus hominis, subtype 1b Con1 Bart79I, Huh-7, TDE = time-dependent effect. The data set is classed as functional, organism-based. The gist of the method: (§2)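 Huh7.5 cells stably carrying Bart79I genotype 1b subgenomic replicon (G418 750 mg/ml selection, 3 weeks), 3×10⁵ cells/well with DMSO or compound. Dose series over 72 h, or 10 M for increasing periods. Viral and host GAPDH RNA measured by real-time qRT-PCR. EC50 and T1/2 taken from response curves of triplicate experiments.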

The nature of data set [4]: Inhibition of recombinant HCV N-terminal hexahistidine-tagged NS5B Cdelta21 RdRp expressed in Escherichia coli assessed as incorporation of [alpha-32P]-UTP in RNA after 2 hrs by autoradiographic analysis. On the set-up: species or system Hepacivirus hominis. The gist of the method:
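N-terminal His6-tagged recombinant HCV NS5B from E. coli, primer-dependent elongation with poly(A) template (1 µg) and oligo(U)20 (10 pmol). Buffer: 50 mM Tris-HCl pH 7.5, 50 mM NaCl, 100 mM K glutamate, 2 mM MgCl2, 1 mM DTT, RNase inhibitor, UTP plus [α-³²P]UTP. Increasing compound concentrations; IC50 from dose-response curve.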

For data set [5], the system named is Hepatitis C virus. In words: Antiviral activity against Hepatitis C virus Con1 Bart79I genotype 1b expressing YFP infected in human Huh7.5 cells assessed as inhibition of NS5A S2204I mutant synthesis at 10 uM by FACS analysis. The class given is functional, organism-based. As to conditions: Hepacivirus hominis, subtype 1b Con1 Bart79I, Huh-7, TDE = time-dependent effect. Summed up: (§3)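 Huh7.5 cells stably carrying Bart79I-YFP subgenomic replicon (G418 selection), treated with DMSO or compound. Dose series over 5 days (120 h), or 10 M with sampling at 24, 48, 72 h. Cells washed, resuspended in PBS, and NS5A-YFP-positive cells counted by FACS. EC50 and T1/2 taken from response curves.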
For orientation: Flow cytometry measures light scatter and fluorescence of single cells or particles in a stream.

In data set [6] the test system is Hepatitis C virus. In words: Antiviral activity against Hepatitis C virus Con1 Bart79I genotype 1b expressing YFP infected in human Huh7.5 cells assessed as NS5A S2204I mutant synthesis at 10 uM after 24 hrs by FACS analysis (reference value: 52.2%). The class given is functional, Hepacivirus hominis, subtype 1b Con1 Bart79I, Huh-7. Summed up:
as §3

The subject of data set [7] is Hepatitis C virus. The data set can be described thus: Antiviral activity against Hepatitis C virus Con1 Bart79I genotype 1b expressing YFP infected in human Huh7.5 cells assessed as NS5A S2204I mutant synthesis at 2 uM after 120 hrs by FACS analysis (reference value: 66%). The data set is classed as functional, Hepacivirus hominis, subtype 1b Con1 Bart79I, Huh-7. Summed up: as §3

In data set [8] the test system is Hepatitis C virus. In words: Antiviral activity against Hepatitis C virus Con1 Bart79I genotype 1b expressing YFP infected in human Huh7.5 cells assessed as NS5A S2204I mutant synthesis at 1 uM after 120 hrs by FACS analysis (reference value: 66%). The data set is classed as functional, Hepacivirus hominis, subtype 1b Con1 Bart79I, Huh-7. The gist of the method:
as §3

Data set [9] concerns Hepatitis C virus. In words: Antiviral activity against Hepatitis C virus JFH-1 J6 genotype 2a infected in human Huh7.5 cells assessed as time required for reducing viral core level by half at 10 uM by Western blot analysis. The data set is classed as functional, organism-based. As to conditions: Hepacivirus hominis, subtype 2a JFH1 J6, Huh-7. Summed up: as §1
Background: A western blot detects proteins with antibodies after separation by electrophoresis.

Data set [10] relates to Hepatitis C virus. The data set can be described thus: Antiviral activity against Hepatitis C virus JFH-1 J6 genotype 2a infected in human Huh7.5 cells assessed as inhibition of viral core synthesis after 120 hrs by Western blot analysis. The data set is classed as functional, organism-based. Summed up: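 J6/JFH1 RNA-transfected Huh7.5 cells, 1.5 × 10⁵ per well, given DMSO or increasing concentrations for 120 h. RIPA lysates with protease inhibitors, protein by Bradford; HCV core and β-actin by Western blot, core normalised to β-actin. EC50 from dose-response.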

Data set [11] can be described thus: Selectivity ratio of EC50 for Hepatitis C virus JFH-1 J6 genotype 2a to EC50 for Hepatitis C virus Con1 Bart79I genotype 1b expressing NS5A S2204I mutant. The class given is functional.
Data set [12] deals with Hepatitis C virus. In words: Antiviral activity against Hepatitis C virus Con1 Bart79I genotype 1b expressing NS5A S2204I mutant infected in human Huh7.5 cells assessed as time required for reducing viral RNA level by half at 10 uM by real time qRT-PCR analysis. The class given is functional, organism-based. To be noted: Hepacivirus hominis, subtype 1b Con1 Bart79I, Huh-7. The gist of the method:
as §2

Data set [13] has as its system Hepatitis C virus. In words: Antiviral activity against Hepatitis C virus Con1 Bart79I genotype 1b expressing NS5A S2204I mutant infected in human Huh7.5 cells assessed as inhibition of viral RNA replication after 72 hrs by real time qRT-PCR analysis. To be noted: subtype 1b Con1 Bart79I. The class given is functional, organism-based. The gist of the method:
as §2

The subject of data set [14] is Hepatitis C virus. In words: Antiviral activity against Hepatitis C virus JFH-1 J6 genotype 2a infected in human Huh7.5 cells assessed as inhibition of viral RNA replication after 72 hrs by real time qRT-PCR analysis. The class given is functional, organism-based.
The test system of data set [15] is Hepatitis C virus. The data set can be described thus: Antiviral activity against Hepatitis C virus JFH-1 J6 genotype 2a infected in human Huh7.5 cells assessed as time required for reducing viral RNA level by half at 10 uM by luciferase reporter gene assay. The class given is functional, organism-based. As to conditions: Hepacivirus hominis, subtype 2a JFH1 J6, Huh-7. Summed up: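 Rluc-J6/JFH1 RNA-transfected Huh7.5 cells given 10 µM compound; renilla luciferase and cell viability measured at 24, 48, 72 h. T1/2 for halving replication taken from the time-response curve.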

The nature of data set [16]: Selectivity index, ratio of CC50 for human Huh7.5 cells to EC50 for Hepatitis C virus JFH-1 J6 genotype 2a infected in human Huh7.5 cells. The data set is classed as toxicity, cell-based, Huh-7. To be noted: read-out: Ratio CC50/EC50.
A short description of data set [17]: Cytotoxicity against human Huh7.5 cells assessed as cell viability after 72 hrs by MTT assay. The class given is cell-based, Huh-7.
The test system of data set [18] is Hepatitis C virus. The data set can be described thus: Antiviral activity against Hepatitis C virus JFH-1 J6 genotype 2a infected in human Huh7.5 cells assessed as inhibition of viral RNA replication after 72 hrs by luciferase reporter gene assay. To be noted: subtype 2a JFH1 J6, Huh-7, 72 h. The class given is functional, organism-based, Hepacivirus hominis.

The subject of data set [19] is Hepatitis C virus. In words: Antiviral activity against Hepatitis C virus Con1 Bart79I genotype 1b expressing YFP/NS5A S2204I mutant infected in human Huh7.5 cells assessed as inhibition of viral RNA replication after 72 hrs by real time qRT-PCR analysis. As to conditions: subtype 1b Con1 Bart79I, Huh-7, 72 h.
The mark [20] stands for this setting: Hepacivirus hominis, subtype 2a JFH1 J6, Huh-7.

For orientation: IC50 means the concentration that gives 50% inhibition. As usually defined, the EC50 is the concentration at which the effect is half-maximal. One may read the CC50 as the concentration that lowers cell viability or growth by half. The EC90 is the concentration needed for an effect of 90%.

The structures appear in SMILES notation.

`C/C(=C\c1c[nH]c2ccc(C#N)cc12)C(=O)Nc1ccc(C(C)(C)C)cc1`: the inhibition result with Hepatitis C virus [1] was “tde”; with Hepatitis C virus [2] it was “tde”; in the data set on Hepatitis C virus [3] it was “tde”; in the data set with Hepatitis C virus [5], “tde”; with Hepatitis C virus [10] (setting [20]), “Dose-dependent effect”; in the data set with Hepatitis C virus [13] (Hepacivirus hominis, Huh-7) it was “Dose-dependent effect”. Further, the inhibition result with Hepatitis C virus [14] (setting [20]) is “Dose-dependent effect”. For the same compound, the half-inhibitory concentration (IC50) in data set [4] is 292 nM. Further, the Activity came out at 32.2% in the data set with Hepatitis C virus [6], 4.2% with Hepatitis C virus [7] and 38.4% in the data set with Hepatitis C virus [8]. Further, the T1/2 with Hepatitis C virus [9] was 19.6 h; with Hepatitis C virus [12], 31.5 h; with Hepatitis C virus [15], 16.4 h. For the same compound, the EC50 with Hepatitis C virus [10] (subtype 2a JFH1 J6, Huh-7, 120 h) worked out at 2000 nM; in the data set with Hepatitis C virus [13] (Huh-7, 72 h), 600 nM; with Hepatitis C virus [14] (subtype 2a JFH1 J6, Huh-7, 72 h) it was 1900 nM; with Hepatitis C virus [18], 1100 nM; in the data set on Hepatitis C virus [19], 4770 nM. Also, the “Ratio EC50” value in data set [11] was found to be 3.2. Further, the selectivity ratio in data set [16] was 56.9. In data set [17], the CC50 at 72 h came out at 61800 nM. Moreover, the 90% effect concentration (EC90) in the data set on Hepatitis C virus [18] amounted to 2100 nM.
